Assay results collected from several papers.
Each line is one published result; the experiments were not run side by side.
Organism: Pseudomonas aeruginosa
Observed: microbial growth

SMILES	technique	strain	notes	MIC
C[C@H]1[C@H](NC(=O)/C(=N\OC(C)(C)C(=O)O)c2csc(N)n2)C(=O)N1S(=O)(=O)O	broth dilution	ATCC27853	–	2 µg/mL
Cc1cc(O)cc(Nc2nnc(-c3n[nH]c4ccc(C)cc34)s2)c1	–	ATCC27853	–	147 µg/mL
C[C@@H](O)[C@H]1C(=O)N2C(C(=O)O)=C(S[C@@H]3CN[C@H](C(=O)N(C)C)C3)[C@H](C)[C@H]12	–	ATCC27853	drug-resistant strain	0.25 µg/mL
C[C@@H](O)[C@H]1C(=O)N2C(C(=O)O)=C(S[C@@H]3CN[C@H](C(=O)N(C)C)C3)[C@H](C)[C@H]12	broth dilution	ATCC27853	–	0.25 µg/mL
Cc1cc(Nc2nnc(-c3n[nH]c4ccc(C)cc34)s2)cc([N+](=O)[O-])c1	–	ATCC27853	–	187 µg/mL
CCCCCCC#Cc1cncc(-c2nnc(SCc3cc([N+](=O)[O-])cc([N+](=O)[O-])c3)n2CCCN)c1	broth dilution	DSM1128	–	> 64 µg/mL
COc1ccc2ccc(O)c(/C=N/[C@H]3CCCC[C@H]3/N=C/c3ccc(-c4ccccc4)cc3O)c2c1	broth dilution	–	–	> 40 µM
CCCCCCC#Cc1cncc(-c2nnc(SCc3ccc([N+](=O)[O-])o3)n2CCCN)c1	broth dilution	DSM1128	–	> 64 µg/mL
[H]/N=C(\N/C(=N/[H])NCCCCCCNC(=N)NC(=N)Nc1ccc(Cl)cc1)Nc1ccc(Cl)cc1	–	PAO1	–	8 µM
Cc1ccc2[nH]nc(-c3nnc(Nc4ccc(Cl)c(Cl)c4)s3)c2c1	–	ATCC27853	–	121 µg/mL
CNC(C)C1CCC(N)C(OC2C(N)CC(N)C(OC3OCC(C)(O)C(NC)C3O)C2O)O1 (stereo not shown)	broth dilution	–	–	2 µg/mL
CCCCCCC#Cc1cncc(-c2nnc(SCc3cc(C(F)(F)F)cc(C(F)(F)F)c3)n2CCCN)c1	broth dilution	DSM1128	–	> 64 µg/mL
Cc1ccc2[nH]nc(-c3nnc(Nc4ccc([N+](=O)[O-])cc4)s3)c2c1	–	ATCC27853	–	105 µg/mL
COc1ccc2ccc(O)c(/C=N/[C@H]3CCCC[C@H]3/N=C/c3ccc(OCCN4CCCCC4)cc3O)c2c1	broth dilution	–	clinical isolate	> 40 µM
CCCCCCCCCCCC[N+](C)(C)Cc1ccccc1	–	PAO1	–	250 µM
CC(C)c1ccc(/C=C2\N=C(SCC(=O)O)N(c3ccccc3)C2=O)cc1	broth dilution	ATCC27 ATCC27853	–	12 µg/mL
Cc1ccc2[nH]nc(-c3nnc(Nc4ccc(Cl)c(Br)c4)s3)c2c1	–	ATCC27853	–	254 µg/mL
CO/N=C(\C(=O)N[C@@H]1C(=O)N2C(C(=O)O)=CCS[C@H]12)c1csc(N)n1	broth dilution	ATCC27853	–	16 µg/mL
CC[C@H]1OC(=O)[C@H](C)[C@@H](O[C@H]2C[C@@](C)(OC)[C@@H](O)[C@H](C)O2)[C@H](C)[C@@H](O[C@@H]2O[C@H](C)C[C@H](N(C)C)[C@H]2O)[C@](C)(O)C[C@@H](C)CN(C)[C@H](C)[C@@H](O)[C@]1(C)O	–	ATCC27853	–	< 98 µg/mL
COc1ccc2ccc(O)c(/C=N/[C@H]3CCCC[C@H]3/N=C/c3c(O)cccc3F)c2c1	broth dilution	–	–	> 40 µM
C[C@@H](O)[C@H]1C(=O)N2C(C(=O)O)=C(SCCN=CN)C[C@H]12	broth dilution	ATCC27853	–	4 µg/mL
Cc1ccc2[nH]nc(-c3nnc(Nc4cc(Cl)cc(Br)c4)s3)c2c1	–	ATCC27853	–	224 µg/mL
